Test results reported in ChEMBL document CHEMBL1156993, “Benzyl prolinate derivatives as novel selective KCC2 blockers” (Bioorg Med Chem Lett, 2010).
In brackets after ≈: the same amount, converted by molar mass.

Experiments:
[1] = target: T1, Solute carrier family 12 member 5 (Rattus norvegicus, UniProt Q63633); assay: Antagonist activity of rat KCC2 transporter expressed in human SK-Hep cells assessed as inhibition of N-ethylmaleimide-mediated Rb+ influx after 10 mins by atomic absorption spectroscopy; assay type: functional, cell-based
T1 sequence (Q63633 whole entry): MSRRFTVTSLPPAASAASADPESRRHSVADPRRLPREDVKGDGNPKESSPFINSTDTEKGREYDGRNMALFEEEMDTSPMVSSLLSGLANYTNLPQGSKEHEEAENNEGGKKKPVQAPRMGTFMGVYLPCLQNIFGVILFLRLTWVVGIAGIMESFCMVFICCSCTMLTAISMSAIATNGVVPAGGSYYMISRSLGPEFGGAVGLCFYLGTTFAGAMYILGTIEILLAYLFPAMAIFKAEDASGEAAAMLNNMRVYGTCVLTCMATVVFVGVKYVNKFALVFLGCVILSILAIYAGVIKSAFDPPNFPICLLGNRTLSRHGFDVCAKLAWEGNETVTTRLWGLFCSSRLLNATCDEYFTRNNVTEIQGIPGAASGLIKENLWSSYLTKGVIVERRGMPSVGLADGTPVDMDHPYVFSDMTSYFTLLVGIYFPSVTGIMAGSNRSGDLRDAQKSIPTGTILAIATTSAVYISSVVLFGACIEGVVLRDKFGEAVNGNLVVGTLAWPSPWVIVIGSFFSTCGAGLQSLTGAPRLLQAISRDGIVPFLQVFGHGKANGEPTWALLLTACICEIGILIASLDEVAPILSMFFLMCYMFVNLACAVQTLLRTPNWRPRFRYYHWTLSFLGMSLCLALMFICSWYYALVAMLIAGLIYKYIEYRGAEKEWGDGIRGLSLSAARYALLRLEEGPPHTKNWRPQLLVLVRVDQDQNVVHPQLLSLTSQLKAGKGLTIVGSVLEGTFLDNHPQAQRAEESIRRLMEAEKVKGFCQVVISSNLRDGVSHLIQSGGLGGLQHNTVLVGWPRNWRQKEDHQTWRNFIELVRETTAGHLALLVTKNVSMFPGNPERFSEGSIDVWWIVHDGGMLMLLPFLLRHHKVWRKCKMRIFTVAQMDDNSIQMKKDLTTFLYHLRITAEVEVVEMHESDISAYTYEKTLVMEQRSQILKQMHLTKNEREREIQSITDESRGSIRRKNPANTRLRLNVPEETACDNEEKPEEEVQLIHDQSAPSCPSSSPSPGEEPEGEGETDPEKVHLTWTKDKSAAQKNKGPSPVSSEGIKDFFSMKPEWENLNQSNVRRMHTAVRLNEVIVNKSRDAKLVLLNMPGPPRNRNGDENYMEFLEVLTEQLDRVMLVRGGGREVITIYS
In short: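 Rat KCC2 stably expressed in a selected clone. The co-transporter is activated with N-ethylmaleimide in the presence of the test compound, and Rb+ influx is started by adding 5 mM RbCl to the extracellular medium. Influx is stopped after 10 min by repeated washes. Intracellular Rb+ is measured by atomic absorption spectroscopy, and IC50 is reported.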

[2] = Antagonist activity to dog NKCC1 transporter expressed in MDCK cells assessed as inhibition of Cl- free medium-stimulated Rb+ influx at 100 uM after 45 mins by atomic absorption spectroscopy; assay type: functional, Canis lupus familiaris; settings: for inhibition at 100 µM: Canis lupus familiaris, MDCK, 0.75 h
In short: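 MDCK cells express endogenous canine NKCC1. NKCC1 is activated by incubating the cells for 2 h in Cl−-free medium. Rb+ influx is then stimulated for 45 min by adding 20 mM RbCl to the extracellular solution. Intracellular Rb+ is quantified by atomic absorption spectroscopy, and results are given as percent inhibition.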

[3] = Cmax in Wistar rat at 6 mg/kg, po; assay type: ADME, organism-based; set-up: dose 6 mg/kg, route oral; settings: in vivo
In short: (§1)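 Male Wistar rats are dosed at 1 mg/kg iv for half-life and clearance, and at 6 mg/kg po for AUC, Cmax and oral bioavailability.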

CYP2C19 = CYP2C19 (Homo sapiens, UniProt P33261); assay: Inhibition of human CYP2C19 at 50 uM; assay type: ADME
Chain of CYP2C19 (P33261 whole entry): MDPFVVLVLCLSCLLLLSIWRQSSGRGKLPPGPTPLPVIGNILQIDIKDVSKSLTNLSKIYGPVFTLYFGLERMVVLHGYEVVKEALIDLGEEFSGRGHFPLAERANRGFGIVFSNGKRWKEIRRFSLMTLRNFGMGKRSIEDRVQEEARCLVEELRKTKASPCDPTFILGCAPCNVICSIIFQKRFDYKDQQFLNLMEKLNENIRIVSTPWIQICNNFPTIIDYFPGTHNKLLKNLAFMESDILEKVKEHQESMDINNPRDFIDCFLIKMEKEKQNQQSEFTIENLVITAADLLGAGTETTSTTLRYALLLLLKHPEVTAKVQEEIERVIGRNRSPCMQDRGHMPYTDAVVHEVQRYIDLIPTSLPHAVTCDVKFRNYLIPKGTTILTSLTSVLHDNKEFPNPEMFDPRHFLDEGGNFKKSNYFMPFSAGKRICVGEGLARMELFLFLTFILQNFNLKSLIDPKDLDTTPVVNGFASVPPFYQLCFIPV

[4] = Apparent permeability across human Caco-2 cells; assay type: ADME, cell-based
CYP2C9 = CYP2C9 (Homo sapiens, UniProt P11712); assay: Inhibition of human CYP2C9 at 50 uM; assay type: ADME
Chain of CYP2C9 (P11712 whole entry): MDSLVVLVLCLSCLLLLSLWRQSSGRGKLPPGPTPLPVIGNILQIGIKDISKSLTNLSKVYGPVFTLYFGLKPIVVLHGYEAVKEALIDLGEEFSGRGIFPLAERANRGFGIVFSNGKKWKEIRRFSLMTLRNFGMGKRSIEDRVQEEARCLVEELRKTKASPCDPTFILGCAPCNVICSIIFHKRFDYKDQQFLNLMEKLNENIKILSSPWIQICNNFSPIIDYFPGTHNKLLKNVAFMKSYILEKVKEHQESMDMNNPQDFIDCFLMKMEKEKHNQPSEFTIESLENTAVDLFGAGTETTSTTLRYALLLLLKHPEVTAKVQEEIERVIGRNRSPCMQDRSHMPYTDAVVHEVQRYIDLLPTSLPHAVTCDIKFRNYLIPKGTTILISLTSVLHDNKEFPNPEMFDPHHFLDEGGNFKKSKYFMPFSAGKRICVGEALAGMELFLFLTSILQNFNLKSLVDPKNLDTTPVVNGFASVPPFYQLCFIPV

[5] = Oral bioavailability in Wistar rat at 6 mg/kg; assay type: ADME, organism-based; settings: in vivo; in short: as §1
CYP2D6 = CYP2D6 (Homo sapiens, UniProt P10635); assay: Inhibition of human CYP2D6 at 50 uM; assay type: ADME
Chain of CYP2D6 (P10635 whole entry): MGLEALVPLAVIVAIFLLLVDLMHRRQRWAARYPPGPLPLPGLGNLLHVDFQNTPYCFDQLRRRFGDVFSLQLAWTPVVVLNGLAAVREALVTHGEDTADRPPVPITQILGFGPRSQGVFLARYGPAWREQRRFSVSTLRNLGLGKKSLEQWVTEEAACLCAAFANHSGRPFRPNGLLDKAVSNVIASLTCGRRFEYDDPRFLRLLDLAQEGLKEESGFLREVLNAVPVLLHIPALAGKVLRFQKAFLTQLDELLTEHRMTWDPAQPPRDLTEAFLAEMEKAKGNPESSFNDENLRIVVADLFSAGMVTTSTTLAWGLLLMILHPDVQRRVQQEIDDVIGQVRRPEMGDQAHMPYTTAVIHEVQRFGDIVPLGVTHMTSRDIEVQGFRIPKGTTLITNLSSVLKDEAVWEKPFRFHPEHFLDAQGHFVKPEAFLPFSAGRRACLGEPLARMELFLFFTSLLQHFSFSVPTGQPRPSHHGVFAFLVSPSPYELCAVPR

[6] = Intrinsic clearance in rat microsomes assessed per mg of protein; assay type: ADME, Microsome
[7] = Aqueous solubility in PBS buffer at pH 7.4; assay type: physicochemical
[8] = Clearance in Wistar rat at 1 mg/kg, iv; assay type: ADME, organism-based; set-up: dose 1 mg/kg, route intravenous; settings: in vivo; in short: as §1
[9] = AUC in Wistar rat at 6 mg/kg, po; assay type: ADME, organism-based; set-up: dose 6 mg/kg, route oral; settings: plasma; in short: as §1
[10] = Intrinsic clearance in rat hepatocytes assessed per 10^6 cells
CYP3A4 = CYP3A4 (Homo sapiens, UniProt P08684); assay: Inhibition of human CYP3A4 at 50 uM; assay type: ADME
Chain of CYP3A4 (P08684 whole entry): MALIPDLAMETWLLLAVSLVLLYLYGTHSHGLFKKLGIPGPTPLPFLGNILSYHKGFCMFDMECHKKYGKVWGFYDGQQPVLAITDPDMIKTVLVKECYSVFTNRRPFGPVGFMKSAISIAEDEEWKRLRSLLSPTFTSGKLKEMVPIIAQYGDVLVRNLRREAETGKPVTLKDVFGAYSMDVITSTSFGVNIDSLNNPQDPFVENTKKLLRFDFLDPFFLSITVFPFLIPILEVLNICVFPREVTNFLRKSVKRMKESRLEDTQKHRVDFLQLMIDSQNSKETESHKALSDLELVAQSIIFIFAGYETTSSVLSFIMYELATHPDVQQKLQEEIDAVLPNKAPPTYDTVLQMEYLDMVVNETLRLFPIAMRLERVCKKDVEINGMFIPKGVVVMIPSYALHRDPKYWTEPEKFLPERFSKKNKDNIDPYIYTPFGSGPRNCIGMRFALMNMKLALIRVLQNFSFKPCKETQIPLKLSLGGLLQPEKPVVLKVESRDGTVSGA

[11] = Drug level in NMRI mouse brain at 43.3 mg/kg, ip after 5 mins; assay type: ADME, organism-based; set-up: dose 43.3 mg/kg, route intraperitoneal; settings: read-out: Drug uptake
In short: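 NMRI mice are dosed ip at 43.3 mg/kg. Plasma and brain exposure are determined 5 min after dosing, and free brain concentration is reported.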

[12] = Half life in Wistar rat at 1 mg/kg, iv; assay type: ADME, organism-based; set-up: dose 1 mg/kg, route intravenous; settings: in vivo; in short: as §1

## CC(=O)N1CCCC1(Cc1ccccc1)C(=O)OCc1ccccc1 (single isomer, unassigned; (+))
[1]
  IC50: 0.32 µM
[2]
  inhibition (INH): 14%

## CC(=O)N1CCCC1(Cc1ccccc1)C(=O)N(C)Cc1ccccc1 (stereo not given)
[1]
  IC50: 32 µM

## CC(=O)N1CCCC1(Cc1ccccc1)C(=O)OCCc1ccccc1 (stereo not given)
[1]
  IC50: 10 µM

## CC(=O)N1CCCC1(Cc1ccccc1)C(=O)OCc1ccc(Cl)cc1 (stereo not given)
[1]
  IC50: 1.3 µM

## COC(=O)C1(Cc2ccccc2)CCCN1C(C)=O (stereo not given)
[1]
  IC50: > 100 µM

## CC(=O)N1CCCC1(Cc1ccc(S(C)(=O)=O)cc1)C(=O)OCc1ccccc1 (stereo in doubt; 13)
[3]
  Cmax: 457 ng/mL
CYP2C19
  inhibition at 50 µM: < 30%
[4]
  Papp: 31 ×10⁻⁶ cm/s
CYP2C9
  inhibition at 50 µM: < 30%
[5]
  bioavailability: 18%
CYP2D6
  inhibition at 50 µM: < 30%
[6]
  microsomal CLint: 16 µL/min/mg
[7]
  solubility: 500 µg/mL (≈ 1200 µM)
[8]
  clearance: 26 mL/min/kg
[9]
  AUC: 726 ng·h/mL
[1]
  IC50: 1 µM
[10]
  hepatocyte CLint: 12 µL/min/1e6 cells
CYP3A4
  inhibition at 50 µM: < 30%
[11]
  concentration at 5 min: 6 µM
[2]
  inhibition at 100 µM: 35%
[12]
  half-life: 0.3 h

## CC(=O)N1CCCC1(Cc1ccc(Cl)cc1)C(=O)OCc1ccccc1 (stereo not given)
[1]
  IC50: 0.32 µM

## CC(=O)N1CCCC1(Cc1cccc(C#N)c1)C(=O)OCc1ccccc1 (stereo not given)
[1]
  IC50: 0.32 µM

## CC(=O)N1CCCC1(CC1CCCCC1)C(=O)OCc1ccccc1 (stereo not given)
[6]
  microsomal CLint: 382 µL/min/mg
[7]
  solubility: 3 µg/mL (≈ 8.73 µM)
[1]
  IC50: 1 µM
[2]
  inhibition at 100 µM: 39%

## CC(=O)N1CCCC1(Cc1ccccc1)C(=O)OCc1cccc(Cl)c1 (stereo not given)
[1]
  IC50: 2.5 µM

## CCC1(C(=O)OCc2ccccc2)CCCN1C(C)=O (stereo not given)
[1]
  IC50: 80 µM

## CC(=O)N1CCCC1(Cc1ccsc1)C(=O)OCc1ccccc1 (stereo not given)
[1]
  IC50: 0.79 µM

## CC(=O)N1CCCC1(Cc1ccccc1)C(=O)OCc1ccncc1 (stereo not given)
[1]
  IC50: > 100 µM

## CC(=O)N1CCCC1(Cc1ccccc1)C(=O)OCc1ccccc1 (racemic)
[3]
  Cmax: 11.9 ng/mL
[5]
  bioavailability: 0.5%
[6]
  microsomal CLint: 385 µL/min/mg
[7]
  solubility: 2 µg/mL (≈ 5.93 µM)
[8]
  clearance: 61 mL/min/kg
[9]
  AUC: 8.6 ng·h/mL
[1]
  IC50: 0.79 µM
[10]
  hepatocyte CLint: 28 µL/min/1e6 cells
[2]
  inhibition (INH): 44%
[12]
  half-life: 2.4 h

## CC(=O)N1CCCC1(Cc1ccccc1)C(=O)OCc1ccccc1Cl (stereo not given)
[1]
  IC50: 6 µM

## CC(=O)N1CCCC1(Cc1ccc(F)cc1)C(=O)OCc1ccccc1 (stereo not given)
[1]
  IC50: 0.2 µM

## COc1ccc(CC2(C(=O)OCc3ccccc3)CCCN2C(C)=O)cc1 (stereo not given)
[6]
  microsomal CLint: 333 µL/min/mg
[7]
  solubility: 10 µg/mL (≈ 27.2 µM)
[1]
  IC50: 0.4 µM
[10]
  hepatocyte CLint: 23 µL/min/1e6 cells
[2]
  inhibition at 100 µM: 59%

## CC(=O)N1CCCC1(Cc1ccccc1)C(=O)OC(C)c1ccccc1 (stereo not given)
[1]
  IC50: 4 µM

## O=C(c1ccccc1)N1CCCC1(Cc1ccccc1)C(=O)OCc1ccccc1 (stereo not given)
[1]
  IC50: 4 µM

## CC(=O)N1CCCC1(Cc1ccccc1)C(=O)NCc1ccccc1 (stereo not given)
[1]
  IC50: 100 µM

## CC(=O)N1CCCC1(Cc1ccc(F)c(C(F)(F)F)c1)C(=O)OCc1ccccc1 (stereo not given)
[6]
  microsomal CLint: 356 µL/min/mg
[7]
  solubility: 0.5 µg/mL (≈ 1.18 µM)
[1]
  IC50: 0.06 µM
[10]
  hepatocyte CLint: 20 µL/min/1e6 cells
[2]
  inhibition at 100 µM: 24%

## CCN1CCCC1(Cc1ccccc1)C(=O)OCc1ccccc1 (stereo not given)
[1]
  IC50: > 100 µM

## COC(=O)N1CCCC1(Cc1ccccc1)C(=O)OCc1ccccc1 (stereo not given)
[1]
  IC50: 0.4 µM

## CC(=O)N1CCCC1(Cc1ccccc1)C(=O)OCC1CCCCC1 (stereo not given)
[1]
  IC50: 63 µM
